In ChEMBL document CHEMBL2311397, “Design and synthesis of cyclopropylamide analogues of combretastatin-A4 as novel microtubule-stabilizing agents” (J Med Chem, 2013):
Active and inactive are the calls of the source. The rule behind the calls is not given here.

Columns and labels:
A549 [1] = test: Antimitotic activity against human A549 cells assessed as cell mitotic arrest at 10 uM after 22 hrs by DAPI/FITC staining-based laser fluorescence confocal microscopic analysis (reference value: 1.1 %); assay type: functional
A549 [2] = test: Induction of apoptosis in human A549 cells early apoptotic cells at 5 uM after 24 hrs by annexin V-FITC/propidium iodide staining-based flow cytometry (reference value: 0.73 %); assay type: functional
A549 [3] = test: Cell cycle arrest in human A549 cells assessed as accumulation at G2/M phase at 5 uM after 24 hrs by propidium iodide staining-based flow cytometry (reference value: 2.78 %); assay type: functional
A549 [4] = test: Induction of apoptosis in human A549 cells assessed as viable cells at 10 uM after 24 hrs by annexin V-FITC/propidium iodide staining-based flow cytometry (reference value: 94.08%); assay type: functional; settings: A549, 24 h, read-out: Activity
A549 [5] = test: Cell cycle arrest in human A549 cells assessed as accumulation at S phase at 1 uM after 24 hrs by propidium iodide staining-based flow cytometry (reference value: 9.12 %); assay type: functional
A549 [6] = test: Antitumor activity against human A549 cells xenografted in ig dosed BALB/c nude mouse assessed as tumor growth inhibition measured on day 16; assay type: functional, organism-based
Summary of the method: (§1)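 Male BALB/c nude mice, 5 weeks old (18–20 g), implanted subcutaneously in the right armpit with A549 tumor fragments (3 mm3). On day 13, at 100–200 mm3, daily intragastric dosing began: 100 or 500 mg/kg test compound, or 30 mg/kg paclitaxel, in Tween-80 diluted with saline. Vehicle given ip. Tumor volume and body weight followed; n = 6; inhibition rate at day 16.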

K562 = test: Cytotoxicity against human K562 cells after 48 hrs by MTT assay; assay type: functional, cell-based; settings: Homo sapiens, K562, 48 h
Summary of the method: (§2)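 Log-phase cells (40000–50000 cells/mL) grown in DMEM with 10% fetal calf serum (5% CO2, 37 °C) and exposed 48 h to five concentrations, 3–5 replicates. Read-out was MTT with absorbance at 570 nm; IC50 reported as mean ± SD of three independent experiments. Resistant A549 and HeLa sublines were made by stepwise paclitaxel selection; resistance index = IC50(resistant)/IC50(sensitive).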

A549 [7] = test: Effect on microtubule dynamics in human A549 cells at 5 to 10 uM after 22 hrs by DAPI/FITC staining-based laser fluorescence confocal microscopic analysis; assay type: functional, cell-based
Summary of the method: (§3)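 Confocal imaging of A549 cells exposed for 22 h to compound or vehicle (0.2% DMSO final), added at 70% confluency after overnight growth. Fixation followed by 0.5% Triton X-100 permeabilization and 10% goat serum blocking; tubulin stained with FITC anti-α-tubulin (1:100, 2 h, 37 °C), nuclei counterstained with DAPI. Wide-field images taken at 10–15 random slide locations.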

A549 [8] = test: Cell cycle arrest in human A549 cells assessed as accumulation at S phase at 5 uM after 24 hrs by propidium iodide staining-based flow cytometry (reference value: 9.12 %); assay type: functional
A549 [9] = test: Effect on chromosomal alteration in human A549 cells at 10 uM after 22 hrs by DAPI/FITC staining-based laser fluorescence confocal microscopic analysis
A549 [10] = test: Cell cycle arrest in human A549 cells assessed as accumulation at G1 phase at 10 uM after 24 hrs by propidium iodide staining-based flow cytometry (reference value: 87.56 %); assay type: functional
A549 [11] = test: Effect on spindle microtubule dynamics in human A549 cells at 10 uM after 22 hrs by DAPI/FITC staining-based laser fluorescence confocal microscopic analysis
A549 [12] = test: Cell cycle arrest in human A549 cells assessed as accumulation at G1 phase at 1 uM after 24 hrs by propidium iodide staining-based flow cytometry (reference value: 87.56 %); assay type: functional
A549 [13] = test: Cell cycle arrest in human A549 cells assessed as accumulation at G2/M phase at 10 uM after 24 hrs by propidium iodide staining-based flow cytometry (reference value: 2.78 %); assay type: functional
A549 [14] = test: Cytotoxicity against paclitaxel-resistant human A549 cells after 48 hrs by MTT assay; assay type: functional, cell-based; settings: A549, 48 h; summary of the method: as §2
A549 [15] = test: Antitumor activity against human A549 cells xenografted in BALB/c nude mouse assessed as tumor growth inhibition at 500 mg/kg, ig measured on day 16; assay type: functional; settings: A549, po, 384 h, route intragastric, read-out: TGI; summary of the method: as §1
A549 [16] = test: Cytotoxicity against human A549 cells after 48 hrs by MTT assay; assay type: functional, cell-based; settings: Homo sapiens, A549, 48 h; summary of the method: as §2
A549 [17] = test: Cell cycle arrest in human A549 cells assessed as accumulation at G2/M phase after 24 hrs by propidium iodide staining-based flow cytometry; assay type: functional
A549 [18] = test: Induction of apoptosis in human A549 cells assessed as early apoptotic cells at 1 uM after 24 hrs by annexin V-FITC/propidium iodide staining-based flow cytometry (reference value: 0.73 %); assay type: functional
A549 [19] = test: Induction of apoptosis in human A549 cells assessed as necrotic cells at 5 uM after 24 hrs by annexin V-FITC/propidium iodide staining-based flow cytometry (reference value: 2.76%); assay type: functional
A549 [20] = test: Cell cycle arrest in human A549 cells assessed as accumulation at G1 phase at 5 uM after 24 hrs by propidium iodide staining-based flow cytometry (reference value: 87.56 %); assay type: functional
A549 [21] = test: Induction of apoptosis in human A549 cells assessed as necrotic cells at 1 uM after 24 hrs by annexin V-FITC/propidium iodide staining-based flow cytometry (reference value: 2.76%); assay type: functional
A549 [22] = test: Resistance index, ratio of IC50 for paclitaxel-resistant human A549 cells to IC50 for paclitaxel-sensitive human A549 cells; assay type: functional; summary of the method: as §2
A549 [23] = test: Cell cycle arrest in human A549 cells assessed as accumulation at G2/M phase at 1 uM after 24 hrs by propidium iodide staining-based flow cytometry (reference value: 2.78 %); assay type: functional
A549 [24] = test: Induction of apoptosis in human A549 cells assessed as viable cells at 5 uM after 24 hrs by annexin V-FITC/propidium iodide staining-based flow cytometry (reference value: 94.08%); assay type: functional; settings: A549, 24 h, read-out: Activity
[25] = Cytotoxicity against human QGY cells after 48 hrs by MTT assay; assay type: functional, cell-based; settings: Homo sapiens, QGY, 48 h; summary of the method: as §2
A549 [26] = test: Induction of apoptosis in human A549 cells assessed as late apoptotic cells at 1 uM after 24 hrs by annexin V-FITC/propidium iodide staining-based flow cytometry (reference value: 1.02%); assay type: functional
HeLa [27] = test: Cytotoxicity against paclitaxel-resistant human HeLa cells after 48 hrs by MTT assay; assay type: functional, cell-based; summary of the method: as §2
A549 [28] = test: Induction of apoptosis in human A549 cells early apoptotic cells at 10 uM after 24 hrs by annexin V-FITC/propidium iodide staining-based flow cytometry (reference value: 0.73 %); assay type: functional
A549 [29] = test: Effect on spindle microtubule dynamics in human A549 cells at 10 uM after 22 hrs by DAPI/FITC staining-based laser fluorescence confocal microscopic analysis; assay type: functional, cell-based; summary of the method: as §3
A549 [30] = test: Cell cycle arrest in human A549 cells assessed as accumulation at G1 phase at 0.1 uM after 24 hrs by propidium iodide staining-based flow cytometry (reference value: 87.56 %); assay type: functional
HeLa [31] = test: Resistance index, ratio of IC50 for paclitaxel-resistant human HeLa cells to IC50 for paclitaxel-sensitive human HeLa cells; assay type: functional; summary of the method: as §2

COc1cc([C@@H]2C[C@]2(CO)C(=O)Nc2ccccc2Cl)cc(OC)c1OC
Activity (A549 [1]): 78.8% | Activity (A549 [2]): 37.4% | Activity (A549 [3]): 60.85% | viability at 10 µM (A549 [4]): 40.9% | Activity (A549 [5]): 9.96% | TGI (A549 [6]): Dose-dependent effect | IC50 (K562): 16.9 µM | Activity (A549 [7]): Active | Activity (A549 [8]): 10.81% | Activity (A549 [9]): Active | Activity (A549 [10]): 9.85% | Activity (A549 [11]): Active | Activity (A549 [12]): 38.41% | Activity (A549 [13]): 79.92% | IC50 (A549 [14]): 5.3 µM | inhibition in vivo at 500 mg/kg (A549 [15]): 55.9% | IC50 (A549 [16]): 4.4 µM | Activity (A549 [17]): Dose-dependent effect | Activity (A549 [18]): 15.57% | Activity (A549 [19]): 2.04% | Activity (A549 [20]): 28.62% | Activity (A549 [21]): 1.46% | Ratio IC50 (A549 [22]): 1.2 | Activity (A549 [23]): 51.68% | viability at 5 µM (A549 [24]): 59% | IC50 [25]: 15.7 µM | Activity (A549 [26]): 2.82% | IC50 (HeLa [27]): 10.7 µM | Activity (A549 [28]): 55.23% | Activity (A549 [29]): Active | Activity (A549 [30]): 78.7% | Ratio IC50 (HeLa [31]): 1.3
